According to ChEMBL document CHEMBL3585270, “Discovery of oxime-bearing naphthalene derivatives as a novel structural type of Nrf2 activators” (Bioorg Med Chem, 2015):
Active and inactive are the calls of the source. No cut-off for these calls is given here.

Legend:
[1] = tested on: Jurkat; assay: Cytotoxicity against human Jurkat cells assessed as reduction in cell viability by MTT assay; assay type: cell-based
In short: (§1)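 Cells cultured in MEM or RPMI1640 with 10% FBS, 37 °C, 5% CO₂. After compound exposure, 5 µg/ml MTT in MEM for 2 h at 37 °C, then solubilized overnight at 37 °C (40% DMF, 20% SDS); absorbance at 570 nm. IC50 taken from linear portion of curve as concentration cutting absorbance 50% versus control.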

[2] = Cytotoxicity against human NPC-TW01 cells assessed as reduction in cell viability by MTT assay; assay type: cell-based; in short: as §1
[3] = tested on: NCI-H226; assay: Cytotoxicity against human NCI-H226 cells assessed as reduction in cell viability by MTT assay; assay type: cell-based; in short: as §1
[4] = target: T1, Nuclear factor erythroid 2-related factor 2 (Homo sapiens) (UniProt Q16236); assay: Activation of Nrf2 in human NPC-TW01 or HONE1 cells expressing ARE-luciferase at 20 uM incubated for 16 hrs by luciferase reporter gene assay relative to untreated control; assay type: cell-based
T1 sequence (whole entry): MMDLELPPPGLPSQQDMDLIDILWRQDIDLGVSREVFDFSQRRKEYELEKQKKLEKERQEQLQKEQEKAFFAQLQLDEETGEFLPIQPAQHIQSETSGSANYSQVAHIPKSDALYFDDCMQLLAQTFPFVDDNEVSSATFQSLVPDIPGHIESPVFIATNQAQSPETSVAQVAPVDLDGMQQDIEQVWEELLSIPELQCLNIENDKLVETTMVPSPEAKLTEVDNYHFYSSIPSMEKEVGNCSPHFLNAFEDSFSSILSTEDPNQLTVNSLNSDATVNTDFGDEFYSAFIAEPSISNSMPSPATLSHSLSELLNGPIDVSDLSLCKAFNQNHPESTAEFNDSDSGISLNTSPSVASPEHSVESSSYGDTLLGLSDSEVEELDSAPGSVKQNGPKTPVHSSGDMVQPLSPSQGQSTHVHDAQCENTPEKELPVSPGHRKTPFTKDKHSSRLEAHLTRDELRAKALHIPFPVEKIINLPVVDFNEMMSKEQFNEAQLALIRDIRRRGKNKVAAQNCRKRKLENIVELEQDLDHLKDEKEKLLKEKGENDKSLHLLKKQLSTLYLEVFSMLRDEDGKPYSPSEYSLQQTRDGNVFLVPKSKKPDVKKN

[5] = tested on: NPC-TW01; assay: Inhibition of H2O2-induced intracellular oxidative stress in human NPC-TW01 cells expressing pGL4-9ARE at 20 uM pre-treated for 6 hrs before H2O2 challenge for 16 hrs by DCFH-DA dye based flow cytometry; assay type: functional, cell-based
In short: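 TW01-pGL4-9ARE cells, 1 × 10⁵ per well, grown overnight, pre-treated 20 µM for 6 h, then 500 µM H2O2 for 16 h. Stained with 20 µM DCFH-DA 30 min at 37 °C, resuspended in PBS, analysed by flow cytometry; geometric mean fluorescence reported, p < 0.05 versus H2O2 alone.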

[6] = target: T1, Nuclear factor erythroid 2-related factor 2 (Homo sapiens); assay: Activation of Nrf2 in human NPC-TW01 or HONE1 cells expressing ARE-luciferase at 20 uM incubated for 16 hrs in presence of PKC signaling inhibitor staurosporine by luciferase reporter gene assay relative to untreated control; assay type: cell-based
[7] = target: T1, Nuclear factor erythroid 2-related factor 2 (Homo sapiens); assay: Induction of Nrf2 Ser40 phosphorylation in human NPC-TW01 cells expressing pGL4-9ARE incubated for 6 and 12 hrs by Western blot method; assay type: cell-based
In short: (§2)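 TW01-pGL4-9ARE cells treated and harvested at set times; lysed in NP-40 buffer with phosphatase/protease inhibitors, protein by BCA. 40 µg lysate on 10% SDS-PAGE, PVDF transfer, 5% BSA/TBS-Tween block; primary antibodies (p-Nrf2 Ser40, total Nrf2, actin) overnight at 4 °C, HRP secondary 1 h room temperature; imaged by chemiluminescence imager.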

[8] = tested on: NPC-TW01; assay: Effect on Nrf2 protein expression in human NPC-TW01 cells expressing pGL4-9ARE incubated for 6 and 12 hrs by Western blot method; assay type: functional, cell-based; in short: as §2

Row | SMILES | fold change (FC) [4] | Activity [6] | Activity [7] | IC50 [1] | IC50 [2] | IC50 [3] | inhibition [5] | Activity [8]
1 | O/N=C(\COc1cccc2ccccc12)c1ccc(Cl)cc1 | 1 |  |  | > 50 µM | > 50 µM | > 50 µM |  | 
2 | COc1ccc(/C(COc2cccc3ccccc23)=N/O)cc1 | 1.1 |  |  | 31.8 µM | 32.3 µM | 36.7 µM |  | 
3 | O/N=C(\COc1cccc2ccccc12)c1ccc(C(F)(F)F)cc1 | 1.01 |  |  | > 50 µM | 46.4 µM | > 50 µM |  | 
4 | COc1ccc(OC)c(/C(COc2cccc3ccccc23)=N/O)c1 | 0.93 |  |  | > 50 µM | 32.3 µM | 41.5 µM |  | 
5 | O/N=C(\COc1ccc2ccccc2c1)c1ccccc1 | 3.49 | inactive | Active | > 50 µM | > 50 µM | > 50 µM | Active | inactive
6 | COc1ccc(/C(COc2ccc3ccccc3c2)=N/O)cc1 | 1.65 | inactive | Active | 35.8 µM | > 50 µM | > 50 µM | Active | inactive
7 | O/N=C(\COc1ccc2ccccc2c1)c1ccc(F)c(F)c1 | 1.42 |  |  | 44.6 µM | 36.1 µM | 42.8 µM |  | 
8 | C/C(COc1cccc2ccccc12)=N\O | 1.17 |  |  | > 50 µM | > 50 µM | > 50 µM |  | 
9 | O/N=C(\COc1ccc2ccccc2c1)c1ccc(Cl)cc1 | 1.07 |  |  | 37.3 µM | 26 µM | 34.9 µM |  | 
10 | O/N=C(\COc1ccc2ccccc2c1)c1ccc(F)cc1 | 2.61 | inactive | Active | > 50 µM | > 50 µM | > 50 µM | Active | inactive
11 | C/C(COc1ccc2ccccc2c1)=N\O | 2.04 | inactive | Active | > 50 µM | > 50 µM | > 50 µM | Active | inactive
12 | O/N=C(\COc1ccc2ccccc2c1)c1ccc(Br)cc1 | 0.95 |  |  | 47.2 µM | 27.9 µM | 39.1 µM |  | 
13 | O/N=C(\COc1cccc2ccccc12)c1ccc(-c2ccccc2)cc1 | 1.19 |  |  | > 50 µM | > 50 µM | > 50 µM |  | 
14 | O/N=C(\COc1cccc2ccccc12)c1ccc(F)cc1 | 1.09 |  |  | > 50 µM | > 50 µM | > 50 µM |  | 
15 | O/N=C(\COc1cccc2ccccc12)c1ccccc1 | 1.14 |  |  | > 50 µM | > 50 µM | 47.1 µM |  | 
16 | O/N=C(\COc1ccc2ccccc2c1)c1ccc(-c2ccccc2)cc1 | 1.18 |  |  | > 50 µM | > 50 µM | > 50 µM |  | 

Further lines, with some results ahead:

Row | fold change (FC) [4] | Activity [6] | Activity [7] | SMILES | IC50 [1] | IC50 [2] | IC50 [3] | inhibition [5] | Activity [8]
17 | 0.65 |  |  | COc1ccc(OC)c(/C(COc2ccc3ccccc3c2)=N/O)c1 | 10.1 µM | 16.7 µM | 8.6 µM |  | 
18 | 0.86 |  |  | O/N=C(\COc1cccc2ccccc12)c1ccc(F)c(F)c1 | 42.6 µM | 36.8 µM | > 50 µM |  | 
19 | 1.03 |  |  | O/N=C(\COc1cccc2ccccc12)c1ccc(Br)cc1 | > 50 µM | > 50 µM | > 50 µM |  | 
20 | 1.05 |  |  | O/N=C(\COc1ccc2ccccc2c1)c1ccc(C(F)(F)F)cc1 | 36.2 µM | 30.7 µM | 34.1 µM |  | 
21 | 1.77 |  |  | CC(C)(C)c1cc(O)ccc1O |  |  |  |  | 
22 | 1.36 |  |  | O/N=C(\COc1ccc2ccccc2c1)c1ccc2ccccc2c1 | 24.3 µM | > 50 µM | 37.1 µM |  | 
23 | 1.25 |  |  | O/N=C(\COc1cccc2ccccc12)c1ccc2ccccc2c1 | > 50 µM | 36.1 µM | 38.9 µM |  | 
